From ChEMBL document CHEMBL6177937, “Design, synthesis, and biological evaluation of novel thiazole derivatives as PI3K/mTOR dual inhibitors” (RSC Med Chem, 2024) come the findings set out here.

As a reminder, the GI50 is the concentration that inhibits growth by half. A word on the TGI: it is the concentration at which net growth stops.

Common to all, as to assay type: functional
Assay [1] has as its system HL-60. Put plainly: Cell cycle arrest in human HL-60 cells assessed as decrease in accumulation of cells at G2/M-phase at 2.32 uM measured after 24 hrs by propidium iodide staining based flow cytometry relative to control. Also on record: scale not given: the % may be the effect or the level left. Background: In flow cytometry, cells or beads pass a laser one at a time.

The test system of a further assay is SR. Kind of assay: Growth inhibition of human SR cells measured after 48 hrs by SRB assay. The essentials: (§1)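 NCI 60-line SRB screen: cells seeded […], grown 24 h at 37°C, 5% CO2, then exposed 48 h to five concentrations (10-fold or ½-log dilutions from DMSO stock). Adherent cells fixed with cold TCA (final 10%), suspension cells with 80% TCA (final 16%); SRB stained, read at 515 nm. GI50 from time-zero, control and treated absorbances.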

For assay [2], the system named is HL-60. Put plainly: Cell cycle arrest in human HL-60 cells assessed as decrease in accumulation of cells at S-phase at 2.32 uM measured after 24 hrs by propidium iodide staining based flow cytometry relative to control. Set-up: scale not given: the % may be the effect or the level left.
The next assay concerns SW-620. Kind of assay: Growth inhibition of human SW620 cells measured after 48 hrs by SRB assay. The essentials:
as §1

Assay [3] relates to HL-60. Put plainly: Cell cycle arrest in human HL-60 cells assessed as increase in accumulation of cells at G0/G1-phase at 2.32 uM measured after 24 hrs by propidium iodide staining based flow cytometry relative to control.
For assay [4], the system named is HL-60. Put plainly: Cell cycle arrest in human HL-60 cells assessed as decrease in accumulation of cells at G2/M-phase at 2.29 uM measured after 24 hrs by propidium iodide staining based flow cytometry relative to control. Set-up: scale not given: the % may be the effect or the level left.
Assay [5] concerns HL-60. Put plainly: Cell cycle arrest in human HL-60 cells assessed as decrease in accumulation of cells at S-phase at 2.29 uM measured after 24 hrs by propidium iodide staining based flow cytometry relative to control. Also on record: scale not given: the % may be the effect or the level left.
The test system of assay [6] is HL-60. Put plainly: Cell cycle arrest in human HL-60 cells assessed as increase in accumulation of cells at G0/G1-phase at 2.29 uM measured after 24 hrs by propidium iodide staining based flow cytometry relative to control.

`CCOc1cc(/C=N/Nc2nc(-c3cccc([N+](=O)[O-])c3)cs2)ccc1O`: the figures for the Activity in the assay on HL-60 [1] and in the assay with HL-60 [2] were 63.5% and 2.5%, respectively. Moreover, the GI50 in the assay with SR amounted to 3.07 µM; with SW-620, 3.53 µM. Moreover, the TGI in the assay on SR was more than 100 µM; in the assay on SW-620 it was 11.6 µM. Moreover, the CC50 in the assay with SR (read-out: LC50 (the source's name)) is more than 100 µM. The “fold change (FC)” value with HL-60 [3] was 1.28.

Consider `O=[N+]([O-])c1cc(/C=N/Nc2nc(-c3ccc(Cl)cc3)cs2)ccc1Cl`, for which the Activity turned out to be 12.8% in the assay with HL-60 [4] and 7.3% with HL-60 [5]. In the assay with SW-620, this molecule yielded a GI50 of 18.3 µM. In the assay with SW-620, this molecule yielded a TGI of 43.1 µM. Also, the “fold change (FC)” value in the assay on HL-60 [6] was 1.13.
